Calls of active or inactive are those of the source. The rule behind the calls is not given here.
Key:
Mus musculus [1] = organism: Mus musculus; assay: Binding affinity to amyloid beta plaques in wild type mouse brain at 100 uM after 3 to 10 hrs using Thioflavin S staining by fluorescence microscopy; type: tissue-based
Outline: (§1)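 Brains of female Tg2576 mice (32 months) or wild-type controls (30 months) removed after decapitation and frozen in powdered dry ice. 10 µm sections incubated with compound (100 µM) for 3–10 h, then washed twice for 5 min in 50% EtOH or 50% DMSO. Fluorescence imaged with a GFP filter set (ex 470 nm, em >535 nm). Adjacent sections stained with thioflavin S to confirm plaques.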

Mus musculus [2] = organism: Mus musculus; assay: Binding affinity to amyloid beta plaques in Tg2576 transgenic mouse brain at 100 uM after 3 to 10 hrs using Thioflavin S staining by fluorescence microscopy; type: tissue-based; outline: as §1
[3] = molecular target: T1, Amyloid-beta precursor protein (Homo sapiens, UniProt P05067); assay: Displacement of [125I]IMPY from amyloid beta (1 to 42) (unknown origin) after 3 hrs by gamma counting
T1 sequence (P05067 whole entry): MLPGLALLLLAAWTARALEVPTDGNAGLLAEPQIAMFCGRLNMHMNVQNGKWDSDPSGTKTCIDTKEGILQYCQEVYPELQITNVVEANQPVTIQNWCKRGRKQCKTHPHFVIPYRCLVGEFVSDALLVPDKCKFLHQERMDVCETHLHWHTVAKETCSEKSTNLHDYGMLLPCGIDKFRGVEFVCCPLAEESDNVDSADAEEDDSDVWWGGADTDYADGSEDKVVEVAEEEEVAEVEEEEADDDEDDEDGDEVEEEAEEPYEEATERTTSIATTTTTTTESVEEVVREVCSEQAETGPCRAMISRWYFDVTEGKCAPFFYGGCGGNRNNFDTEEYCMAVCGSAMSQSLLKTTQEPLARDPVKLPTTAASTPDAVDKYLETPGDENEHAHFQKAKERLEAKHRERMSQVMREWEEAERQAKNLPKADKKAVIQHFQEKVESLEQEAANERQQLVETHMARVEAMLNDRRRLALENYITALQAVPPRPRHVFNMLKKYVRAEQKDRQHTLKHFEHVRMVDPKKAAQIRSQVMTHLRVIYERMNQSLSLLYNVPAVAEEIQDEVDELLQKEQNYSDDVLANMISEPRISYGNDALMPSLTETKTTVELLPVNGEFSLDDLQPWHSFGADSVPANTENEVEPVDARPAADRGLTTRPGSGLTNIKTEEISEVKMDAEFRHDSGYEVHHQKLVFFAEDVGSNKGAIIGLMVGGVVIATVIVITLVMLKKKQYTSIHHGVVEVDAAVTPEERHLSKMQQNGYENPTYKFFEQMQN
Outline: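 Filtered through GF/B filters and bound radioactivity gamma-counted. IC50 from displacement curves of three independent experiments; Ki calculated with the Cheng–Prusoff equation.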

[4] = molecular target: T1, Amyloid-beta precursor protein; assay: Binding affinity to amyloid beta aggregate (unknown origin) by centrifugation method
Outline: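 Aβ(1-42) aggregated at 0.25 mg/mL in pH 7.4 buffer (10 mM sodium phosphate, 1 mM EDTA), 37 °C for 42 h with shaking. [125I]ligand at 4–500 nM final (set with unlabelled compound) in 10% EtOH incubated with aggregates 2 h at room temperature. Centrifuged 16,000 rpm, 10 min; supernatant gamma-counted for bound/free ratio. Nonspecific binding with 10 µM unlabelled ligand. Kd and Bmax from Scatchard analysis.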

Heart [5] = assay: Biodistribution in ddY mouse heart at 0.1 to 0.4 uCi, iv after 60 mins by gamma counting; type: ADME, organism-based; settings: in vivo, 1 h
Outline: (§2)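 [125I]ligand (0.1–0.4 µCi) in 100 µL PBS (pH 7.4) containing 30 µL DMSO, injected into the tail vein of ddY mice (5 weeks, 22–25 g). Mice sacrificed at 2, 10, 30 and 60 min. Organs removed, weighed and gamma-counted. Values are % injected dose per gram, except stomach as % dose per organ. Mean (SD) of 3–6 mice per time point.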

Pancreas [6] = assay: Biodistribution in ddY mouse pancreas at 0.1 to 0.4 uCi, iv after 60 mins by gamma counting; type: ADME, organism-based; settings: in vivo, 1 h; outline: as §2
Stomach [7] = assay: Biodistribution in ddY mouse stomach assessed per organ at 0.1 to 0.4 uCi, iv after 60 mins by gamma counting; type: ADME, organism-based; settings: in vivo, 1 h; outline: as §2
Lung [8] = assay: Biodistribution in ddY mouse lung at 0.1 to 0.4 uCi, iv after 60 mins by gamma counting; type: ADME, organism-based; settings: in vivo, 1 h; outline: as §2
Spleen [9] = assay: Biodistribution in ddY mouse spleen at 0.1 to 0.4 uCi, iv after 60 mins by gamma counting; type: ADME, organism-based; settings: in vivo, 1 h; outline: as §2
Intestine [10] = assay: Biodistribution in ddY mouse intestine at 0.1 to 0.4 uCi, iv after 60 mins by gamma counting; type: ADME, organism-based; settings: in vivo, 1 h; outline: as §2
Kidney [11] = assay: Biodistribution in ddY mouse kidney at 0.1 to 0.4 uCi, iv after 60 mins by gamma counting; type: ADME, organism-based; settings: in vivo, 1 h; outline: as §2
Liver [12] = assay: Biodistribution in ddY mouse liver at 0.1 to 0.4 uCi, iv after 60 mins by gamma counting; type: ADME, organism-based; settings: in vivo, 1 h; outline: as §2
Brain [13] = assay: Biodistribution in ddY mouse brain at 0.1 to 0.4 uCi, iv after 60 mins by gamma counting; type: ADME, organism-based; settings: in vivo, 1 h; outline: as §2
Blood [14] = assay: Biodistribution in ddY mouse blood at 0.1 to 0.4 uCi, iv after 60 mins by gamma counting; type: ADME, organism-based; settings: in vivo, 1 h; outline: as §2
Heart [15] = assay: Biodistribution in ddY mouse heart at 0.1 to 0.4 uCi, iv after 30 mins by gamma counting; type: ADME, organism-based; settings: in vivo, 0.5 h; outline: as §2
Pancreas [16] = assay: Biodistribution in ddY mouse pancreas at 0.1 to 0.4 uCi, iv after 30 mins by gamma counting; type: ADME, organism-based; settings: in vivo, 0.5 h; outline: as §2
Stomach [17] = assay: Biodistribution in ddY mouse stomach assessed per organ at 0.1 to 0.4 uCi, iv after 30 mins by gamma counting; type: ADME, organism-based; settings: in vivo, 0.5 h; outline: as §2
Lung [18] = assay: Biodistribution in ddY mouse lung at 0.1 to 0.4 uCi, iv after 30 mins by gamma counting; type: ADME, organism-based; settings: in vivo, 0.5 h; outline: as §2
Spleen [19] = assay: Biodistribution in ddY mouse spleen at 0.1 to 0.4 uCi, iv after 30 mins by gamma counting; type: ADME, organism-based; settings: in vivo, 0.5 h; outline: as §2
Intestine [20] = assay: Biodistribution in ddY mouse intestine at 0.1 to 0.4 uCi, iv after 30 mins by gamma counting; type: ADME, organism-based; settings: in vivo, 0.5 h; outline: as §2
Kidney [21] = assay: Biodistribution in ddY mouse kidney at 0.1 to 0.4 uCi, iv after 30 mins by gamma counting; type: ADME, organism-based; settings: in vivo, 0.5 h; outline: as §2
Liver [22] = assay: Biodistribution in ddY mouse liver at 0.1 to 0.4 uCi, iv after 30 mins by gamma counting; type: ADME, organism-based; settings: in vivo, 0.5 h; outline: as §2
Brain [23] = assay: Biodistribution in ddY mouse brain at 0.1 to 0.4 uCi, iv after 30 mins by gamma counting; type: ADME, organism-based; settings: in vivo, 0.5 h; outline: as §2
Blood [24] = assay: Biodistribution in ddY mouse blood at 0.1 to 0.4 uCi, iv after 30 mins by gamma counting; type: ADME, organism-based; settings: in vivo, 0.5 h; outline: as §2
Heart [25] = assay: Biodistribution in ddY mouse heart at 0.1 to 0.4 uCi, iv after 10 mins by gamma counting; type: ADME, organism-based; settings: in vivo; outline: as §2
Pancreas [26] = assay: Biodistribution in ddY mouse pancreas at 0.1 to 0.4 uCi, iv after 10 mins by gamma counting; type: ADME, organism-based; settings: in vivo; outline: as §2
Stomach [27] = assay: Biodistribution in ddY mouse stomach assessed per organ at 0.1 to 0.4 uCi, iv after 10 mins by gamma counting; type: ADME, organism-based; settings: in vivo; outline: as §2
Lung [28] = assay: Biodistribution in ddY mouse lung at 0.1 to 0.4 uCi, iv after 10 mins by gamma counting; type: ADME, organism-based; settings: in vivo; outline: as §2
Spleen [29] = assay: Biodistribution in ddY mouse spleen at 0.1 to 0.4 uCi, iv after 10 mins by gamma counting; type: ADME, organism-based; settings: in vivo; outline: as §2
Intestine [30] = assay: Biodistribution in ddY mouse intestine at 0.1 to 0.4 uCi, iv after 10 mins by gamma counting; type: ADME, organism-based; settings: in vivo; outline: as §2
Liver [31] = assay: Biodistribution in ddY mouse liver at 0.1 to 0.4 uCi, iv after 10 mins by gamma counting; type: ADME, organism-based; settings: in vivo; outline: as §2
Kidney [32] = assay: Biodistribution in ddY mouse kidney at 0.1 to 0.4 uCi, iv after 10 mins by gamma counting; type: ADME, organism-based; settings: in vivo; outline: as §2
Brain [33] = assay: Biodistribution in ddY mouse brain at 0.1 to 0.4 uCi, iv after 10 mins by gamma counting; type: ADME, organism-based; settings: in vivo; outline: as §2
Blood [34] = assay: Biodistribution in ddY mouse blood at 0.1 to 0.4 uCi, iv after 10 mins by gamma counting; type: ADME, organism-based; settings: in vivo; outline: as §2
Pancreas [35] = assay: Biodistribution in ddY mouse pancreas at 0.1 to 0.4 uCi, iv after 2 mins by gamma counting; type: ADME, organism-based; settings: in vivo; outline: as §2
Heart [36] = assay: Biodistribution in ddY mouse heart at 0.1 to 0.4 uCi, iv after 2 mins by gamma counting; type: ADME, organism-based; settings: in vivo; outline: as §2
Stomach [37] = assay: Biodistribution in ddY mouse stomach assessed per organ at 0.1 to 0.4 uCi, iv after 2 mins by gamma counting; type: ADME, organism-based; settings: in vivo; outline: as §2
Lung [38] = assay: Biodistribution in ddY mouse lung at 0.1 to 0.4 uCi, iv after 2 mins by gamma counting; type: ADME, organism-based; settings: in vivo; outline: as §2
Intestine [39] = assay: Biodistribution in ddY mouse intestine at 0.1 to 0.4 uCi, iv after 2 mins by gamma counting; type: ADME, organism-based; settings: in vivo; outline: as §2
Spleen [40] = assay: Biodistribution in ddY mouse spleen at 0.1 to 0.4 uCi, iv after 2 mins by gamma counting; type: ADME, organism-based; settings: in vivo; outline: as §2
Kidney [41] = assay: Biodistribution in ddY mouse kidney at 0.1 to 0.4 uCi, iv after 2 mins by gamma counting; type: ADME, organism-based; settings: in vivo; outline: as §2
Liver [42] = assay: Biodistribution in ddY mouse liver at 0.1 to 0.4 uCi, iv after 2 mins by gamma counting; type: ADME, organism-based; settings: in vivo; outline: as §2
Blood [43] = assay: Biodistribution in ddY mouse blood at 0.1 to 0.4 uCi, iv after 2 mins by gamma counting; type: ADME, organism-based; settings: in vivo; outline: as §2
Brain [44] = assay: Biodistribution in ddY mouse brain at 0.1 to 0.4 uCi, iv after 2 mins by gamma counting; type: ADME, organism-based; settings: in vivo; outline: as §2
[45] = n-octanol-sodium phosphate buffer partition co-efficient, log D of the compound at pH 7.4 by shake flask method; type: physicochemical
Outline: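 Shake-flask partition between n-octanol and sodium phosphate buffer, pH 7.4, shaken 10 min at room temperature, then centrifuged. Weighed 0.5 mL samples of each layer counted. log D from the ratio of cpm per gram of octanol to cpm per gram of buffer; n = 3.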

## CCN(CC)CCCC(C)Nc1c2ccc(I)cc2nc2ccc(OC)cc12 (stereo not given)
Mus musculus [1]
  Activity: inactive
Mus musculus [2]
  Activity: Active
[3]
  Ki: 353 nM

## CCN(CC)CCCC(C)Nc1c2ccc([125I])cc2nc2ccc(OC)cc12 (stereo not given)
[4]
  Kd: 48.4 nM
Heart [5]
  Drug uptake: 3.96 % ID/g
Pancreas [6]
  Drug uptake: 6.32 % ID/g
Stomach [7]
  Drug uptake: 1.24 %ID
Lung [8]
  Drug uptake: 25.58 % ID/g
Spleen [9]
  Drug uptake: 11.17 % ID/g
Intestine [10]
  Drug uptake: 5.59 % ID/g
Kidney [11]
  Drug uptake: 12.19 % ID/g
Liver [12]
  Drug uptake: 11.61 % ID/g
Brain [13]
  Drug uptake: 0.28 % ID/g
Blood [14]
  Drug uptake: 0.52 % ID/g
Heart [15]
  Drug uptake: 7 % ID/g
Pancreas [16]
  Drug uptake: 7.67 % ID/g
Stomach [17]
  Drug uptake: 1.48 %ID
Lung [18]
  Drug uptake: 35.64 % ID/g
Spleen [19]
  Drug uptake: 10.88 % ID/g
Intestine [20]
  Drug uptake: 4.4 % ID/g
Kidney [21]
  Drug uptake: 13.93 % ID/g
Liver [22]
  Drug uptake: 11.02 % ID/g
Brain [23]
  Drug uptake: 0.24 % ID/g
Blood [24]
  Drug uptake: 0.73 % ID/g
Heart [25]
  Drug uptake: 13.09 % ID/g
Pancreas [26]
  Drug uptake: 5.85 % ID/g
Stomach [27]
  Drug uptake: 1.33 %ID
Lung [28]
  Drug uptake: 59.55 % ID/g
Spleen [29]
  Drug uptake: 9.38 % ID/g
Intestine [30]
  Drug uptake: 2.55 % ID/g
Liver [31]
  Drug uptake: 9.7 % ID/g
Kidney [32]
  Drug uptake: 13.58 % ID/g
Brain [33]
  Drug uptake: 0.33 % ID/g
Blood [34]
  Drug uptake: 1.85 % ID/g
Pancreas [35]
  Drug uptake: 4.76 % ID/g
Heart [36]
  Drug uptake: 15.53 % ID/g
Stomach [37]
  Drug uptake: 1.18 %ID
Lung [38]
  Drug uptake: 73.08 % ID/g
Intestine [39]
  Drug uptake: 1.89 % ID/g
Spleen [40]
  Drug uptake: 6.14 % ID/g
Kidney [41]
  Drug uptake: 10.23 % ID/g
Liver [42]
  Drug uptake: 8.15 % ID/g
Blood [43]
  Drug uptake: 4.21 % ID/g
Brain [44]
  Drug uptake: 0.32 % ID/g
[45]
  logD: 1.11

Source: ChEMBL document CHEMBL2321753, “Synthesis and biological evaluation of radioiodinated quinacrine-based derivatives for SPECT imaging of Aβ plaques” (Eur J Med Chem, 2013)
